Assay [1] has as its target T1, 3-hydroxy-3-methylglutaryl-coenzyme A reductase (Mus musculus) (UniProt Q01237).
T1 sequence (whole entry): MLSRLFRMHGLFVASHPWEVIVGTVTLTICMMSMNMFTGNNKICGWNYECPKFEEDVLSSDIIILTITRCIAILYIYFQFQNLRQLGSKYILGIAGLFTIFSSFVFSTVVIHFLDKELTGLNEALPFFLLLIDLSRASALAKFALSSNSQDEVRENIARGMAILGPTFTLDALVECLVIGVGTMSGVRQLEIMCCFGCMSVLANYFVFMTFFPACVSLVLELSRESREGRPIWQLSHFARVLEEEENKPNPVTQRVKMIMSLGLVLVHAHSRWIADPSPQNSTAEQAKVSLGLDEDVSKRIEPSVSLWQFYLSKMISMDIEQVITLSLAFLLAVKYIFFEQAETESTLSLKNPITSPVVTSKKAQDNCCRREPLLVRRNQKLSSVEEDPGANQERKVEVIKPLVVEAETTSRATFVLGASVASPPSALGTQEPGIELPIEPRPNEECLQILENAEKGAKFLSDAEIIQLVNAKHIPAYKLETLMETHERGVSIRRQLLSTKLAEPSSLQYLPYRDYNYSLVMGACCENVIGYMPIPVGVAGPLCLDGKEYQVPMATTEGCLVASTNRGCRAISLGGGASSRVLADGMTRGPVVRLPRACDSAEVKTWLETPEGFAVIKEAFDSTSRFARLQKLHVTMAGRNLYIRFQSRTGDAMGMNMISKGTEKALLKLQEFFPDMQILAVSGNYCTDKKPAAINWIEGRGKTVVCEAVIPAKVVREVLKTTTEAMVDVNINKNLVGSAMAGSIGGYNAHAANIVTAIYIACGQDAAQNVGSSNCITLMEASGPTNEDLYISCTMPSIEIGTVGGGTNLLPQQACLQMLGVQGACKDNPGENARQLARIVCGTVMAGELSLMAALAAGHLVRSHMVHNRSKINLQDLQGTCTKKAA
Kind of assay: In Vitro evaluation for the CF1 liver enzyme activity on HMG-CoA reductase at concentration 100 uM. Summed up:
(§1)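 Liver was taken from CF1 male mice and made into 10% homogenates, which were incubated with test compound at 50, 100 or 200 µM. Each enzyme was assayed by its literature method, and protein was measured by Lowry. N = 6. Activity is expressed as % of untreated control ± SD.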

For assay [2], the target named is T1, 3-hydroxy-3-methylglutaryl-coenzyme A reductase (Mus musculus). The experiment in a line: In Vivo effect for the hypolipidemic activity on HMG-CoA reductase in CF1 mice after 16 days of oral administration at a dose of 60 mg/kg. Format: organism-based. Also noted: dose 60 mg/kg. A digest of the protocol:
(§2)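 CF1 male mice are dosed orally at 10–60 mg/kg per day for 16 days, with 1% CMC as the control vehicle. Liver is homogenized at 10% in 0.25 M sucrose + 0.001 M EDTA, pH 7.2. Enzymes are assayed by literature methods, with Lowry protein. Activity is given as % of control (X ± SD, N = 6), with p from Student's t test.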

Assay [3] has as its system Mus musculus. The experiment in a line: Compound was evaluated for the hypolipidemic activity in CF1 male mice at a dose of 40 mg/kg orally for Serum cholesterol at 9th day. The format is functional. The conditions noted are these: route oral. A digest of the protocol:
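CF1 male mice received the agent orally in 1% CMC at 10–60 mg/kg per day. Tail-vein blood was taken on days 9 and 16. Serum cholesterol was measured by modified Liebermann–Burchard on duplicate 25-µL samples, and serum triglyceride on day 16 in duplicate 50-µL samples. Values are % of vehicle control, mean ± SD, N = 6; Student's t test.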

The species named for assay [4] is Mus musculus. The experiment in a line: In Vitro evaluation for the CF1 liver enzyme activity on Acetyl-CoA carboxylase at concentration 50 uM. The format is functional. A digest of the protocol: as §1
The target in assay [5] is T2, Sterol O-acyltransferase 1 (Mus musculus) (UniProt Q61263).
T2 sequence (whole entry): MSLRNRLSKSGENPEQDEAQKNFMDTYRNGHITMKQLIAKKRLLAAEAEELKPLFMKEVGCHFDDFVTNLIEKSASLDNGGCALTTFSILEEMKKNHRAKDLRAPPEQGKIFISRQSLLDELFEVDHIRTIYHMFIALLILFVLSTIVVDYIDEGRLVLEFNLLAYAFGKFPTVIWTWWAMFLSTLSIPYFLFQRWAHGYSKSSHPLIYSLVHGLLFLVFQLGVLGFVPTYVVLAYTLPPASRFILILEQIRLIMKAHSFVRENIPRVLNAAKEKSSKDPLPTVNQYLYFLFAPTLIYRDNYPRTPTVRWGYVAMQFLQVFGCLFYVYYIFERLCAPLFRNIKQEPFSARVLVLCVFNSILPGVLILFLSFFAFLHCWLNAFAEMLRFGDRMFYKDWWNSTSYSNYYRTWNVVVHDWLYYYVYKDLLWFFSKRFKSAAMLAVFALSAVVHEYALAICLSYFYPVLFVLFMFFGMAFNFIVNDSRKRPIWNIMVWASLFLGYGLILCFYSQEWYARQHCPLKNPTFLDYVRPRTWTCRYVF
The experiment in a line: In Vivo effect for the hypolipidemic activity on Acyl-COA cholesterol acyltransferase in CF1 mice after 16 days of oral administration at a dose of 60 mg/kg. Format: functional, organism-based. Also noted: dose 60 mg/kg. Summed up: as §2

A further assay deals with Rattus norvegicus. The experiment in a line: Compound was evaluated for the hypolipidemic activity at 20 mg/kg per day orally for 14 days on lipid content in rat small intestine. The conditions noted are these: route oral. The format is functional. A digest of the protocol: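 Male Sprague–Dawley rats were dosed orally for 14 days. Liver, small intestine and a 24-h fecal collection were lipid-extracted. Extracts were assayed for cholesterol (modified Liebermann–Burchard), triglyceride (enzymatic kit), neutral lipids, phospholipids and protein. Values are % of 1% CMC vehicle control, mean ± SD, N = 6.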

The species entered for assay [6] is Mus musculus. The experiment in a line: In Vitro evaluation for the CF1 liver enzyme activity on Hepatic lipoprotein lipase at concentration 50 uM. The format is functional. Summed up: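 Mouse liver enzymes assayed in vitro on 10% homogenates of CF1 male mouse liver, with test drug added at 50–200 μM. Each enzyme follows a published procedure. Protein is measured by Lowry. Activity is given as % of untreated control (X ± SD, N = 6).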

Molecules are shown by their SMILES.

With `COc1ccc(C2C(=O)c3ccccc3C2=O)cc1` [ANISINDIONE], the Control in assay [1] stood at 109%; in assay [2], 126%; in the assay on Mus musculus [3], 79%; in the assay listed under Mus musculus [4] it was 118%; in assay [5] it was 48%; with Rattus norvegicus it was 100%. In the assay filed under Mus musculus [6], this compound showed a Control of 86%.

Values taken from ChEMBL document CHEMBL1123129, “Hypolipidemic activity of indan-1,3-dione derivatives in rodents” (J Med Chem, 1985).
